tolC growth inh – growth inhibitors of E. coli tolC mutant, primary screen, strain BW25113 ΔtolC::kan, 384-well | hit rate 2.2% among 65,000 | OD615 | growth inhibition, % at 10 µM (by protocol);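 active = growth inhibition at or above a cutoff equal to the mean over every tested compound plus 3 SD, cut at about 60% in these data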;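 also: growth measured after 20 h incubation at 37 °C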
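Test system: E. coli BW25113 ΔtolC::kan bacteria | Medium: Kanamycin-containing LB broth (50 µg/mL) | Dosing: One dose of 10 µM final | Times: 20 h incubation with compound, 37 °C | Detection: Optical density read at 615 nm | Read-out basis: Percent growth inhibition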
HePTP inhibitor – inhibitors of human HePTP phosphatase, primary screen, biochemical, absorbance, leukemia target; recombinant HePTP phosphatase activity, OD absorbance; hit rate 0.64% among 110,000; Tyrosine-protein phosphatase non-receptor type 7 (Homo sapiens), P35236; AID 521, 2006; inhibition, % at 20 µM; in the data active = inhibition above about 50%;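 also: plate controls were vehicle for no effect and reference inhibitor for full effect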
Target sequence (P35236 whole entry, looked up): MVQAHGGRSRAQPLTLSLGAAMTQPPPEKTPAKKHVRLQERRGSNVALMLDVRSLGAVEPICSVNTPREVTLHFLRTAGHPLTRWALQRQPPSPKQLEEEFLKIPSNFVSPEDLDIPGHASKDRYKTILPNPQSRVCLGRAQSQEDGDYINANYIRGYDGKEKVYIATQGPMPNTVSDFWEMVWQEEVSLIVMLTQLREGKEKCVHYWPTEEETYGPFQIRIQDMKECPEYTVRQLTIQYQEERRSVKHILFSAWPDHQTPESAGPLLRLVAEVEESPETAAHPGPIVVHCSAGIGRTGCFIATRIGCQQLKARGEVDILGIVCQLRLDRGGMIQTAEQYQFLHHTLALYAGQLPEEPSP
PostGolgi ctrl – growth inhibition of yeast control strain, primary screen, counter-screen for post-Golgi transport modulator project | efflux-deficient yeast background strain, growth absorbance A615, 16 h | inhibition, % at 10 µM | hit rate 5% among 98,000 | AID 738, 2007
PostGolgi yeast – phenotypic screen on post-Golgi transport, primary screen. inhibition, % at 10 µM. post-Golgi transport phenotypic cell assay. hit rate 0.9% among 98,000;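 also: yeast cells grown in 1536-well plates; yeast grown about 18 h at 30C before absorbance read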
Ecoli WT expand – growth inhibitors of wild-type E. coli, primary screen, strain BW25113, expanded library, OD600; OD600 absorbance; growth inhibition, % at 100 µM; hit rate 0.15% among 98,000;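 active = growth inhibition above about 50% at one test dose, limit read from the data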;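 also: growth measured after 20 h incubation at 37 °C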
PLAP act – PLAP enzyme activators, biochemical, luminescence, HTS | purified PLAP enzyme, luminescent substrate read-out; hits give high values | activation fold at 20 µM | hit rate 1.2% among 96,000 | AID 696, 2007; in the data active = activation fold above about 2
An asterisk follows results filed as active; . = no result shown. The list is not random: actives were taken first. Their share in the collection is about 5.4%. Rule as the data show it, unless noted: active = inhibition above about 30%; inactive = the rest.

SMILES | tolC growth inh | HePTP inhibitor | PostGolgi ctrl | PostGolgi yeast | Ecoli WT expand | PLAP act
COc1ccccc1-n1nnnc1SCC(=O)NC1CCCC1 | 5 | 1 | 42* | -2 | -1 | 0.9
CC(C)N(Cc1nc(-c2ccc(Cl)cc2)no1)C(=O)CCCN1C(=O)c2ccccc2C1=O | -7 | 6 | 40* | 3 | -18 | 1.5
COc1cc(C(=O)NCc2cccc3ccccc23)cc(Cl)c1OC | . | . | 39* | 0 | -18 | 0.9
N=c1n(CCN2CCOCC2)c2ccccc2n1CC(=O)c1ccc(Cl)c(Cl)c1 | 80* | 5 | 0 | -2 | -3 | 1.5
Cn1nc(-c2ccc(Cl)cc2)c2cc(C(=O)N3CCN(c4ccccn4)CC3)sc21 | 20 | -3 | 52* | -5 | -11 | 1.6
COC(CNS(=O)(=O)c1ccccc1)c1ccccc1 (stereo unspecified) | . | 2 | . | . | . | .
CSc1nnc(-c2sc3cc(C(F)(F)F)cnc3c2-c2cccnc2)n1C | . | . | -4 | 1 | 1 | 0.9
Cc1ccc(S(=O)(=O)c2cc3c(=O)n4ccccc4nc3n(C)c2=N)cc1 | 10 | 7 | 32* | 2 | -3 | 1
Cc1cc(C)n(CC(O)CN2c3ccccc3Sc3ccccc32)n1 (stereo unspecified) | 41 | -5 | 43* | 0 | -20 | 1.3
CCOC(=O)c1[nH]c2c(CC)cccc2c1CCN1C(=O)c2ccccc2C1=O | . | -3 | . | . | . | .
COc1ccc2cc(C#N)c(NC(C)C)nc2c1 | 6 | 1 | -2 | 22 | 1 | 1.2
COc1cccc(N2CCN(c3ncnc4c3cnn4-c3ccc(C)cc3C)CC2)c1 | 30 | -4 | 46* | 3 | -9 | 0.9
CC(C)CNc1nc(Oc2ccc(=O)n(-c3ccccc3)n2)nc(N2CCOCC2)n1 | 4 | 6 | 12 | -3 | -1 | 1.2
Cc1nn(Cc2ccc(C(=O)Nc3nc4c(C)cccc4s3)o2)c(C)c1Br | . | . | 35* | 32* | -10 | 1.2
COc1ccc2[nH]c(=O)c(CN(Cc3cccs3)S(=O)(=O)c3c(C)ccc4nsnc34)cc2c1 | . | . | 4 | 15 | -5 | 0.8
CCCc1nc(SCc2ccccn2)c2c(=O)n(C)c(=O)n(C)c2n1 | 22 | 4 | 29 | 2 | -3 | 1.2
CCCCCCCCOC(=O)C1=C(C)Nc2nnnn2C1c1cccs1 (stereo unspecified) | . | . | 79* | 18 | -3 | 1.2
CC1(C)CC(=O)C2=C(C1)N(Cc1cccnc1)C(=O)C2(NC(=O)C1CC1)C(F)(F)F (stereo unspecified) | -11 | 10 | -12 | 4 | 6 | 0.9
COc1ccc(-c2[nH]ncc2-c2ccc(Cl)cc2)c(O)c1 | 98* | 0 | 49* | 15 | 18 | 2*
COc1ccc(CC(=O)Nc2ccc(C(=O)NCC(C)C)cc2)cc1 | . | . | -4 | 2 | -3 | 0.8
CC(=O)N(CCC(Cc1ccccc1)c1ccc2c(c1)OCO2)Cc1ccccc1F (stereo unspecified) | . | . | 36* | -10 | 0 | 1.2
c1ccc(OCCCCn2cnc3ccccc32)cc1 | 28 | -6 | 9 | 0 | 23 | 1
O=C(Nc1ccc2c(c1)CCC2)C1COc2ccccc2O1 (stereo unspecified) | 100* | 6 | 6 | 0 | 3 | 0.9
CC(=O)c1cccc(NC(=O)CN(C2CCCCC2)S(C)(=O)=O)c1 | -10 | -1 | 5 | -5 | 4 | 1
O=C(O)c1cccc2c1NC(c1cccc(Cl)c1Cl)C1CC=CC21 (stereo unspecified) | . | 88* | . | . | . | .
SMILES | tolC growth inh | HePTP inhibitor | PostGolgi ctrl | PostGolgi yeast | Ecoli WT expand | PLAP act
CN(C)CCNc1c2c(c(C#N)c3nc4ccccc4n13)CCCC2 | -17 | 10 | 1 | 13 | 4 | 1.4
COC(=O)c1ccc(C(=O)Nc2cc(Cl)ccc2Cl)cc1NC(=O)c1cccs1 | . | 4 | . | . | . | .
COc1cccc(-c2nnc3n2N=C(c2cc(OC)ccc2OC)CS3)c1 | . | -1 | 37* | 8 | -8 | 1
CCOC(=O)c1cc(-c2ccc(OC)cc2F)nc2c1c(C)nn2CCC#N | . | . | 45* | -3 | -22 | 1.1
COc1ccccc1C(=O)NCC(c1cccnc1)N(C)C (stereo unspecified) | -23 | 2 | . | . | . | 1.1
CCCCn1nnnc1NCc1ccc(N(CC)CC)cc1 | . | . | 8 | 1 | 6 | 0.7
COc1cc(C(=O)NCc2cccc3ccccc23)cc(OC)c1OC | . | 4 | . | . | . | .

High-throughput results (PubChem BioAssay)
